Bioassay records deposited in PubChem BioAssay by several laboratories.
Hits are enriched below; roughly 3.9% of the tested compounds scored in any of these assays.
XBP1 UPR activ = activators of adaptive XBP1 UPR arm, primary screen, cell-based, CHO-XBP1 luciferase reporter, luminescence, uHTS; IRE1-XBP1 UPR activation; percent of tunicamycin response, DMSO as zero; 0.33% of 330,000 active; activation, % at 20 µM;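 active = versus positive control, 20 µM dose yields 30% or more activation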;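 also: 100% = tunicamycin at 10 µg/mL and 0% = DMSO only wells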
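Material – CHO cell line with stable XBP1 luciferase reporter · Buffer or medium – F12 plus 10% FBS · Compound – single point, 20 µM final compound, 1% DMSO · Schedule – 16-18 h cell attachment at 37 °C, then 6 h compound exposure · Signal – Steady-Glo luminescence read · Benchmarks – high control tunicamycin 10 µg/mL final, low control DMSO vehicle only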
697 NFkB inh = inhibitors of PMA/ionomycin-induced NF-kB reporter, 697 cells, primary screen, B-cell NF-kB inhibitor project, cell-based, luminescence, uHTS; 697 B-cell NF-kB luciferase reporter, 16 h; 0.33% of 330,000 active; inhibition, % at 4 µM; AID 435022, 2010; in the data active = inhibition above about 35%
Gli-Sufu antag = Gli-Sufu pathway antagonists, primary screen, luciferase luminescence, Sufu-KO-LIGHT cells, uHTS. Sufu-KO-LIGHT fibroblasts, Gli luciferase reporter luminescence. inhibition, % at 5 µM. 0.74% of 340,000 active. AID 588413, 2011;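 active = inhibition above about 55%, limit read from the data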;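 also: 0% = DMSO-treated cells and 100% = wells with medium but no cells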
UPR CHOP act = activators of apoptotic CHOP UPR arm, primary screen, cell-based, CHO-CHOP luciferase reporter, luminescence, uHTS. UPR activation; percent of tunicamycin response over DMSO baseline. 0.34% of 330,000 active. activation, % at 10 µM;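 active = at 10 µM dose, activation of 40% or more, normalized to positive control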;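 also: 100% = tunicamycin at 10 µg/mL and 0% = DMSO alone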
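Assay system: CHO-CHOP cells, stable luciferase reporter of PERK-eIF2a-CHOP signalling / Buffer or medium: F12 plus 10% serum / Compound dosing: one dose, 10 µM in 0.5% DMSO / Times: 6 h compound treatment, 37 °C / Technique: luciferase luminescence / Read-out: % reporter activation, DMSO baseline versus tunicamycin full activation / Benchmarks: tunicamycin and DMSO controls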
Jurkat NFkB inh = inhibitors of induced NF-kB luciferase reporter, primary screen, TCR NF-kB activation inhibitor project, cell-based, luminescence, uHTS; Jurkat, PMA/ionomycin-induced NF-kB luciferase reporter; inhibition, % at 4 µM; 0.53% of 330,000 active; AID 435003, 2010; in the data active = inhibition above about 50%
CHOP inh = inhibitors of CHOP promoter induction, primary screen, cell-based, unfolded protein response, luciferase reporter; inhibition, % at 10 µM; AID 2732, 2010; 3.8% of 220,000 active; CHO-K1 CHOP-promoter luciferase, tunicamycin-induced, 15-18 h;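 active = compounds that reduced the stress-induced luciferase reporter signal by more than about 70% of percent inhibition, limit read from the data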;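 also: 0% = tunicamycin plus vehicle and 100% = wells without tunicamycin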
Active calls of the source: *; x = not tested or not shown.

SMILES | XBP1 UPR activ | 697 NFkB inh | Gli-Sufu antag | UPR CHOP act | Jurkat NFkB inh | CHOP inh
O=C(Nc1ccccc1)c1ccccc1Oc1ccc(C(F)(F)F)cc1[N+](=O)[O-] | 0.9 | -32.8 | -3.3 | -0.9 | -13.8 | 71.0*
S=C(Nc1ccc(Oc2ccccc2)cc1)NC1CCCCC1 | -1.0 | -0.3 | 1.2 | 0.3 | -0.9 | 75.2*
CCCS(=O)(=O)Nc1ccc(Nc2c3ccccc3nc3ccccc23)c(OC)c1 | x | x | 79.1* | x | x | x
Cc1nc(N2CCCCC2)c2c(C)c(C(=O)Nc3ccccc3C(F)(F)F)sc2n1 | -1.1 | -13.6 | 15.9 | -0.3 | -10.5 | 70.6*
Cc1nc(N)nc(N)c1/C=C/C(C)(C)c1ccc(Cl)cc1 | x | x | x | x | x | 76.9*
Cc1cc(C)cc(C(=O)N2CCCCC2)c1 | x | x | 6.2 | x | x | x
COc1ccc(-n2c(=S)[nH]c3cc(C(=O)Nc4ccccc4OC)ccc3c2=O)cc1 | 31.7* | -16.7 | x | 4.6 | 14.3 | -8.2
O=CNn1cnc2c(oc3nc(-c4ccccc4)cc(-c4ccco4)c32)c1=O | 7.3 | 6.0 | 9.6 | 1.5 | 12.9 | 85.3*
Cc1cc(C(F)(F)F)c(C#N)c(N2CCOCC2)n1 | -0.2 | 3.7 | 0.4 | 1.1 | 10.0 | 22.5
NNc1nc2c(-c3ccc(F)cc3)nnn2c2ccccc12 | 2.2 | -169.6 | -51.0 | 3.4 | -137.0 | 9.8
CCN(CC)S(=O)(=O)c1ccc(C)c(NC(=O)CNc2cccc(S(=O)(=O)N3CCCC3)c2)c1 | -5.4 | -40.9 | 35.6 | 0.1 | 2.5 | x
CC(C)(C)c1cc(NC(=O)CCSc2nnc3ccccn23)cc(C(C)(C)C)c1 | -3.1 | -38.2 | -5.6 | 2.4 | -0.4 | 88.4*
c1cnc(SCCOc2cccc3ccccc23)nc1 | 3.2 | -97.6 | -81.2 | 1.8 | -90.2 | 76.2*
Cc1ccc(C(=O)Nc2cccc(C(=O)N/N=C/c3ccc(F)cc3)c2)cc1 | 1.8 | -54.4 | -29.7 | 1.7 | 28.5 | x
CC1(C)Cc2c(c(-c3ccco3)nc3sc4c(NCC5CCCO5)ncnc4c23)CO1 (centres undefined) | 16.0 | 12.3 | -20.3 | 0.7 | 5.4 | 94.8*
Cc1sc2ncnc(NCC(O)c3ccccc3)c2c1C (centres undefined) | 1.8 | -54.0 | 22.2 | 8.4 | 16.5 | x
NC(=NC(=O)c1ccc(OCC(F)(F)F)nc1)c1ccc(Cl)cc1 | -1.5 | 5.6 | 3.4 | -1.6 | 10.4 | 81.7*
Cc1ccc(/C=C/C2=NN(Cc3ccccc3Cl)C(=O)CC2)cc1 | -2.0 | 5.0 | -1.6 | -1.3 | 11.3 | 73.7*
Cc1ccc(C)c(NC(=O)CSc2nnc(-c3n[nH]c4ccccc34)o2)c1 | -2.5 | 11.2 | -3.1 | -1.5 | -9.0 | 8.3
CSc1nnc(Cc2sc(-c3ccccc3)nc2-c2ccccc2)o1 | -0.2 | 4.5 | -2.0 | 3.3 | 4.2 | 82.9*
O=C(/C=C/NNC(=O)c1ccccc1)c1ccccc1 | -1.9 | -29.1 | 11.7 | 1.2 | -14.2 | -1.6
Cc1ccc(N2CC(C(=O)N(C)CC(=O)Nc3ccc(Cl)c(C(F)(F)F)c3)CC2=O)cc1 (centres undefined) | -2.0 | 22.6 | 3.9 | 1.1 | 28.3 | x
CCCCc1nc2sc3c(SCC(=O)NCc4ccco4)ncnc3c2c2c1CCC2 | 11.0 | -8.8 | 10.8 | 0.2 | 29.0 | 86.1*
CCCCOC(=O)c1ccc(NC(=O)Nc2ccc(OC)c(OC)c2)cc1 | -5.5 | 1.0 | 8.2 | -2.1 | -19.4 | 82.9*
Cc1ccc(NC(=O)N/C=C/c2ccc(Cl)cc2)cc1 | 1.6 | -7.7 | -15.8 | 5.0 | -37.6 | 10.5
Cc1ccccc1C(=O)O/N=C(\N)c1ccccc1 | -11.1 | -140.8 | -93.3 | -9.0 | -36.1 | x
Cc1nn(C(C)(C)C)c(OC(=O)c2cccs2)c1Sc1ccccc1 | 1.4 | 14.2 | 10.7 | 0.2 | 15.1 | 80.8*
COc1ccc(-c2csc(NC(=O)c3ccc(S(=O)(=O)N4CCc5ccccc5C4)cc3)n2)cc1 | 3.9 | -44.4 | 13.2 | 0.9 | 17.5 | 12.1
